Screens (PubChem BioAssay)
proCasp7 act: procaspase-7 activators, primary screen, counter-screen for procaspase-3 activator project, biochemical, absorbance, HTS, human; Caspase-7 (Homo sapiens), P55210; AID 463210, 2010; recombinant procaspase-7, Ac-DEVD-pNA absorbance 405 nm; D23A/D198A/D206A triple mutant, cannot self-cleave; scale: DMSO 0, 5 µM enzyme 100; 0.093% of 330,000 active; activation, % at 8.5 µM;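 active means percent activation above the screen-wide mean plus 3 SD, cut at about 25% in these data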
Target sequence (P55210 whole entry D23A/D198A/D206A): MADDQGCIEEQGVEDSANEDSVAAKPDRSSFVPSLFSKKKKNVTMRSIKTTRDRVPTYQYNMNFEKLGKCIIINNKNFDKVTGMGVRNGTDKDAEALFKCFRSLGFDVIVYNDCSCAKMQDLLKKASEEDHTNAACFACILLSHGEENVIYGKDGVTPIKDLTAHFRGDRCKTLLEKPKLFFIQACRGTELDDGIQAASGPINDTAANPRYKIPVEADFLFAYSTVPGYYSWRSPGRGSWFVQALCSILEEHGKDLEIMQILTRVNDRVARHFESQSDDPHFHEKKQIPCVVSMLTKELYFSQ
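Detection: p-Nitroaniline absorbance at 405 nm, read at 0 and 120 min; system: Uncleavable procaspase-7 mutant enzyme; evaluation: % activation from two-timepoint absorbance difference, scaled to controls; times: 1 h enzyme–compound preincubation and 2 h substrate reaction, both 25 °C; buffer or medium: Zinc-free HEPES pH 7.4 with 300 mM NaCl, 0.01% Triton X-100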
procasp3 activ: activators of human procaspase-3 D3A mutant, primary screen, biochemical, absorbance, PC-3 D3A mutant, single concentration; activation, % at 8.5 µM; recombinant procaspase-3 D3A, Ac-DEVD-pNA absorbance 405 nm; AID 463141, 2010; 0.11% of 330,000 active;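 active means activation above the mean of all tested compounds plus 3 SD, cut at about 21% in these data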;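 further: 0% = DMSO alone and 100% = DMSO wells spiked with extra 5 µM PC-3 D3A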
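assay system = Procaspase-3 D3A mutant | signal = absorbance at 405 nm, 0 and 120 min | times = 1 h preincubation plus 2 h reaction at 25 °C | repeats = single replicate | read-out = % activation between DMSO and enzyme-spiked controls | medium = Zinc-free HEPES saline buffer with Triton X-100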
PP5 primary: PP5 phosphatase inhibitors, primary screen, biochemical, fluorescence; 0.18% of 320,000 active; inhibition, % at 6.7 µM; Serine/threonine-protein phosphatase 5 (Homo sapiens), P53041; purified PP5c, OMFP substrate fluorescence;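 active means inhibition above the campaign's mean inhibition across all tested compounds plus 3 SD, cut at about 9.5% in these data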;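 further: 0% = DMSO only and 100% = 100 µM cantharidin control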
PP1 counter: PP1-alpha phosphatase inhibitors, primary screen, counter-screen for PP5 inhibitor project, biochemical, fluorescence, OMFP substrate, single point; AID 2235, 2010; purified PP1alpha; 0.9% of 320,000 active; inhibition, % at 6.7 µM;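 active means inhibition above the mean inhibition of all tested compounds plus 3 SD, computed separately for each screening campaign, cut at about 15% in these data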
Target sequence (P62136 whole entry, looked up): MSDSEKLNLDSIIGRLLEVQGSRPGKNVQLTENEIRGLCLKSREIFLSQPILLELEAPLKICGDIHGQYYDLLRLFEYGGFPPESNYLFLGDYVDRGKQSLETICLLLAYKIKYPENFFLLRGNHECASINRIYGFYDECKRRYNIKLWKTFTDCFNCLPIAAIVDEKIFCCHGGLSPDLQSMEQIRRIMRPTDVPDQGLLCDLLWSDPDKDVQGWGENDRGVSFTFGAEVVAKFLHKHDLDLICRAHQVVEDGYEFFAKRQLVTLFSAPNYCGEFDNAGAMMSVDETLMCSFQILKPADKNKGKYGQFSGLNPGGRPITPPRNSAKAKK
PP1 inh confirm: PP1 phosphatase inhibitors, confirmation, biochemical, fluorescence, OMFP substrate, triplicate | purified PP1alpha | inhibition, % at 6.7 µM | shares compounds with PP1 counter | 52% of 1,900 active | AID 2358, 2010;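 active means mean PP1 inhibition above a set limit taken from the earlier primary screen, cut at about 15% in these data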
PP5 counter: PP5 phosphatase inhibition by PP1 hits, confirmation, counter-screen for PP1 inhibitor project, biochemical, fluorescence, triplicate; shares compounds with PP1 counter; purified PP5c, OMFP fluorescence; inhibition, % at 6.7 µM; 4% of 1,900 active; AID 2360, 2010;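 active means mean PP5 inhibition over triplicate wells above about 9.5% taken from the earlier PP1 screen, limit read from the data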
* hit, by the source's call; . = no result given. This is a sample that favours compounds with a hit; in the whole collection about 1.2% have one here.

SMILES | proCasp7 act | procasp3 activ | PP5 primary | PP1 counter | PP1 inh confirm | PP5 counter
Cc1cc(C(=O)Cn2nc(C(=O)O)c3ccccc3c2=O)c(C)n1CCc1ccc(F)cc1 | 8 | 3 | 2 | 24* | 22* | -3
Cc1occc1-c1nnc(SCC(=O)c2ccc(F)cc2)n1Cc1ccco1 | -8 | -3 | 0 | -2 | . | .
CC(=O)c1ccc(OCc2cc(C(=O)N3CCCCC3c3cccnc3)no2)cc1 (stereo unspecified) | -1 | 6 | 2 | -4 | . | .
O=C(COC(=O)c1cccc(OC(F)F)c1)NCC1CCCO1 (stereo unspecified) | 4 | 3 | . | . | . | .
Cc1ccc2nc(-c3ccc(SCC(=O)Nc4nnc(C)s4)nc3)[nH]c2c1 | 0 | -1 | 2 | 20* | 25* | -2
Cc1ccc(S(=O)(=O)Nc2cccc(-c3ccc(N4CCCCCC4)nn3)c2)cc1 | -8 | -1 | 4 | 18* | 11 | 1
CCN(CC(=O)Nc1ccc2c(c1)OCCO2)C(=O)C(C)Oc1ccc(Cl)cc1 (stereo unspecified) | -2 | 5 | -1 | -2 | . | .
Cc1ccccc1NC(=O)Cc1nc(COC(=O)Cc2c(F)cccc2Cl)cs1 | 0 | 3 | 2 | 2 | . | .
Nc1[nH]n2c(=O)c3c(nc2c1N=Nc1ccccc1)CCCC3 | -18 | -27 | 4 | 20* | 21* | 5
NC(=O)CC(NC(=O)c1ccccc1)c1ccc(N2CCN(c3ccc(F)cc3)CC2)c([N+](=O)[O-])c1 (stereo unspecified) | -2 | -13 | 2 | 18* | -52 | -3
CCN1/C(=C/C(C)=C/c2sc3ccccc3[n+]2CC)Sc2ccccc21 | -29 | -35 | 10* | 23* | 3 | 10
Nc1cc(=O)[nH]c(SCC(=O)Nc2ccc([N+](=O)[O-])cc2)n1 | 2 | -13 | 1 | -3 | . | .
COc1cc(/C=C2\C(C)=C(C#N)c3nc(N)c(C#N)c(C)c32)ccc1OCC(=O)O | 1 | -1 | 3 | 30* | 7 | 0
COC(=O)c1ccc(/C=C/c2ccc3cccc(OC(C)=O)c3n2)cc1 | -7 | 12 | 1 | 20* | 21* | -4
COc1cccc2c(=O)c3c([nH]c12)OC(C)(C)C3 | 0 | -5 | 3 | -1 | . | .
COc1cc(/C=C2\SC(=S)NC2=O)ccc1OS(=O)(=O)c1ccccc1 | 6 | 0 | 3 | 19* | 21* | 2
O=C1c2c(O)cccc2Cc2cccc(O)c21 | -3 | -1 | 2 | 35* | 29* | -3
COC(=O)C1=C(CN2CCN(C)CC2)NC(=O)NC1c1cc(C)ccc1C (stereo unspecified) | 0 | 1 | 0 | -3 | . | .
Cc1ccc(NC2CCCN(C(=O)CCn3nccc3C)C2)cc1C (stereo unspecified) | 2 | 0 | 1 | -3 | . | .
COc1cc(C2C3=C(CC(C)(C)CC3=O)Nc3c2c(=O)[nH]c(=O)n3Cc2ccccc2)ccc1O (stereo unspecified) | 13 | 10 | -2 | 2 | . | .
CCCCCCN(C(=O)CCCCCN1C(=O)NC(c2ccc([N+](=O)[O-])cc2)C(C(=O)OCc2ccccc2)=C1C)C(C(=O)NCCCC)c1ccc(OCC(=O)OC)c(C(=O)OC)c1 (stereo unspecified) | 4 | 0 | 4 | 23* | 34* | 2
Cc1ccc(C)n1-c1ccc(-n2cnnn2)cc1 | -10 | -3 | 1 | 25* | 15* | -1
CC(C)N1CCc2c(sc(NC(=O)c3nc4ccccc4s3)c2C(N)=O)C1 | -8 | 3 | 1 | 3 | . | .
CC(/C=C1\SC(=S)N(CCC(=O)Nc2cccc(C(=O)O)c2)C1=O)=C\c1ccccc1 | -4 | 2 | 0 | 23* | 16* | 3
COc1cc2c(C#N)c(N3CCCCC3)nc(N)c2c(N)n1 | 1 | 5 | 5 | 2 | . | .
SMILES | proCasp7 act | procasp3 activ | PP5 primary | PP1 counter | PP1 inh confirm | PP5 counter
CCOc1ccc(/C=C2\SC(=S)NC2=O)cc1OC | -9 | -6 | -1 | -3 | . | .
CCCCC(CC)C(=O)Nc1cc(C(=O)NCc2ccc(C)cc2)ccc1N1CCC2(CC1)CC(c1ccccc1)=NO2 (stereo unspecified) | -9 | 3 | -2 | 19* | 13 | 0
COCCn1c(SCC(=O)Nc2c(C)n(C)n(-c3ccccc3)c2=O)nnc1-c1ccncc1 | 3 | 10 | 0 | -5 | . | .
C#CCOCCOCCOCCNc1nc(N2CCN(C(=O)CCCCCCCCCCNC(=O)[C@@H](CCSC)n3cc(CCO)nn3)CC2)nc(N2CCN(C(=O)CCCCCCCCCCNC(=O)[C@H](CCSC)n3cc(CCO)nn3)CC2)n1 | -7 | 6 | 3 | 23* | 4 | 2
O=[N+]([O-])c1ccc(N2CCN(S(=O)(=O)c3ccc(Cl)cc3)CC2)cc1NCc1cccnc1 | 6 | -2 | -1 | 19* | 16* | -1
Cc1[nH]n2c(=O)cc(C(C)C)nc2c1-c1ccccc1 | 10 | 0 | 0 | 7 | . | .
O=C(N/N=C/c1ccc2cccc(OCc3ccccc3)c2n1)c1ccc(Cl)cc1 | 7 | 7 | 3 | 24* | 2 | 0
O=C(COC(=O)/C(=C/c1cccs1)c1cccs1)NC(c1ccccc1)c1ccccc1 | -2 | 2 | 4 | 20* | 11 | 0
COc1cccc(/C=C/C(=O)OCC(=O)c2ccc3c(c2)NC(=O)CO3)c1 | -1 | 7 | 1 | 33* | 28* | -3
CCC(=O)c1ccc(OCC(=O)Nc2nc(-c3cccnc3)cs2)cc1 | 5 | 3 | 0 | 18* | 29* | -6
Cc1sc2nc(CSc3ccc([N+](=O)[O-])c(C(F)(F)F)c3)[nH]c(=O)c2c1C | 12 | 5 | 1 | 27* | 9 | -2
COc1ccc(NC(=O)Cn2cnc3sc(C)c(S(=O)(=O)N4CCOCC4)c3c2=O)cc1Cl | 9 | -3 | -1 | 1 | . | .
CCOC(=O)c1ccc(NC(=O)c2nc[nH]c2C(=O)N[C@@H](CC(C)C)C(=O)OC(C)(C)C)cc1 | 1 | 1 | 8 | 7 | . | .
Cc1noc(/C=C/c2ccco2)c1S(=O)(=O)N1CCC(C(=O)N(C)Cc2ccccc2)CC1 | 11 | 5 | 4 | 19* | 11 | 0
COc1ccc(OCCCC(=O)Nc2nc(-c3ccccn3)cs2)cc1 | 5 | -5 | 6 | 43* | 50* | 3
CCOC(=O)c1cc(-c2ccccc2)nc2c1c(C)nn2-c1ccccn1 | 5 | -49 | 1 | 31* | 32* | -3
CCOC(=O)C1CCN(Cc2ccc(OCc3ccccc3)c(OC)c2)CC1 | 1 | -3 | 1 | 0 | . | .
CC(C)(C)C#CC(CCc1ccccc1)OS(N)(=O)=O (stereo unspecified) | -6 | 10 | 1 | -3 | . | .
